Measured values as given in ChEMBL document CHEMBL4837218, “Synthesis and in vitro antitumour activity of 4(R)-methyl-3-O-phosphonomethyl-α-l-threose nucleosides” (Eur J Med Chem, 2021).
The source made the active and inactive calls. The rule behind the calls is not given here.

Columns and labels:
[1] = test system: A549; experiment: Antiproliferative activity against human A549 cells assessed as cell growth inhibition measured after 72 hrs by MTT assay; assay type: functional, cell-based; conditions: A549, 72 h
Procedure, shortened: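 Cells seeded at 3000 exponentially growing cells/well and incubated 12 h at 37 °C. Medium then replaced with fresh medium containing graded compound concentrations for 72 h; 5-FU positive control. MTT (5 mg/mL solution) added for 4 h, formazan dissolved in DMSO, absorbance read at 570 nm (reference 630 nm). Relative percentage inhibition of viable cells calculated; IC50 reported as mean ± standard deviation.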

[2] = test system: MCF7; experiment: Inhibition of colony formation in human MCF7 cells incubated for 24 hrs followed by medium removal and measured after 7 days by crystal violet staining based assay; assay type: functional, cell-based; conditions: dose 1-4 µM
Procedure, shortened: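 Cells seeded at 1 × 10³ per well in six-well plates and left overnight. Compound (DMSO solution) given in fresh medium for 24 h, then medium removed and plates grown another 7 days. Colonies washed with PBS, fixed in 4% paraformaldehyde 30 min, stained with 0.1% crystal violet 30 min, photographed and counted.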

[3] = test system: MCF7; experiment: Cell cycle arrest in human MCF7 cells assessed as accumulation at G2/M phase at 2 uM measured after 48 hrs by propidium iodide staining based flow cytometry (reference value: 0.01 %); assay type: functional
[4] = test system: MCF7; experiment: Cell cycle arrest in human MCF7 cells assessed as accumulation at G1 phase at 4 uM measured after 48 hrs by propidium iodide staining based flow cytometry (reference value: 70.09 %); assay type: functional
[5] = test system: MCF7; experiment: Cell cycle arrest in human MCF7 cells assessed as accumulation at S phase at 4 uM measured after 48 hrs by propidium iodide staining based flow cytometry (reference value: 25.34 %); assay type: functional
[6] = test system: MCF7; experiment: Induction of apoptosis in human MCF7 cells assessed as late apoptotic cells at 4 uM measured after 48 hrs by Annexin V-FITC/propidium iodide staining based flow cytometric analysis (reference value: 0.6 %); assay type: functional
[7] = test system: MDA-MB-231; experiment: Induction of mitochondrial membrane potential loss in human MDA-MB-231 cells assessed as red fluorescence intensity at 9 uM measured after 48 hrs by JC1 staining-based flow cytometry analysis (reference value: 99.2 %); assay type: functional
[8] = test system: MCF7; experiment: Induction of DNA damage in human MCF7 cells assessed as increase in Chk1 protein expression at 1 to 4 uM measured after 48 hrs by western blot analysis; assay type: functional, cell-based; conditions: dose 1-4 µM
Procedure, shortened: (§1)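 Cells exposed to graded concentrations for 48 h, then proteins extracted. Run on SDS-PAGE (5–15% gels) and transferred to nitrocellulose. Blocked 2 h in 5% nonfat milk in PBS/0.1% Tween 20, primary antibody overnight at 4 °C, biotin-conjugated secondary 1 h. Visualized on X-ray film with densitometric quantitation; three independent experiments.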

[9] = test system: MDA-MB-231; experiment: Induction of DNA damage in human MDA-MB-231 cells assessed as increase in Chk2 phosphorylation at Thr68 residue at 3 to 9 uM measured after 48 hrs by western blot analysis; assay type: functional, cell-based; conditions: dose 3-9 µM; procedure, shortened: as §1
[10] = test system: MCF7; experiment: Induction of apoptosis in human MCF7 cells assessed as increase in cleaved caspase 3 protein expression at 1 to 4 uM measured after 48 hrs by western blot analysis; assay type: functional, cell-based; conditions: dose 1-4 µM
Procedure, shortened: (§2)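 MCF-7 and MDA-MB-231 breast cancer cells treated 48 h with a concentration series, then lysed for protein. SDS-PAGE on 5–15% gels, transfer to nitrocellulose. Blocked 2 h in 5% nonfat milk/PBS-0.1% Tween 20, primary antibodies overnight at 4 °C, biotin-conjugated secondary 1 h. X-ray film detection with densitometric quantification.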

[11] = test system: MCF7; experiment: Induction of apoptosis in human MCF7 cells assessed as increase in Noxa protein expression at 1 to 4 uM measured after 48 hrs by western blot analysis; assay type: functional, cell-based; conditions: dose 1-4 µM; procedure, shortened: as §2
[12] = test system: MDA-MB-231; experiment: Induction of apoptosis in human MDA-MB-231 cells assessed as increase in cleaved caspase 9 protein expression at 3 to 9 uM measured after 48 hrs by western blot analysis; assay type: functional, cell-based; conditions: dose 3-9 µM; procedure, shortened: as §2
[13] = test system: MDA-MB-231; experiment: Induction of apoptosis in human MDA-MB-231 cells assessed as increase in Bad protein expression at 3 to 9 uM measured after 48 hrs by western blot analysis; assay type: functional, cell-based; conditions: dose 3-9 µM; procedure, shortened: as §2
[14] = test system: MDA-MB-231; experiment: Induction of apoptosis in human MDA-MB-231 cells assessed as decrease in Mcl-1 protein expression at 3 to 9 uM measured after 48 hrs by western blot analysis; assay type: functional, cell-based; conditions: dose 3-9 µM; procedure, shortened: as §2
[15] = test system: MCF7; experiment: Inhibition of PI3K/AKT signalling pathway in human MCF7 cells assessed as downregulation of AKT phosphorylation at Ser473 residue at 1 to 4 uM measured after 48 hrs by Western blot analysis; assay type: cell-based; conditions: dose 1-4 µM
Procedure, shortened: (§3)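 After 48 h exposure to compound at several concentrations, cells collected and proteins extracted. SDS-PAGE on 5–15% gels, transfer to nitrocellulose, blocking 2 h in 5% nonfat milk in PBS/0.1% Tween 20, primary antibodies overnight at 4 °C, biotin-conjugated secondary 1 h. Detection on X-ray film; band densitometry.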

[16] = test system: MDA-MB-231; experiment: Inhibition of PI3K/AKT signalling pathway in human MDA-MB-231 cells assessed as downregulation of 85ap-PI3K expression at 3 to 9 uM measured after 48 hrs by Western blot analysis; assay type: cell-based; conditions: dose 3-9 µM; procedure, shortened: as §3
[17] = test system: MDA-MB-231; experiment: Inhibition of PI3K/AKT signalling pathway in human MDA-MB-231 cells assessed as downregulation of AKT phosphorylation at Ser473 residue at 3 to 9 uM measured after 48 hrs by Western blot analysis; assay type: cell-based; conditions: dose 3-9 µM; procedure, shortened: as §3
[18] = test system: MCF7; experiment: Induction of apoptosis in human MCF7 cells assessed as late apoptotic cells at 4 uM measured after 48 hrs in presence of cdc25c inhibitor, NSC663284 by AnnexinV-FITC/PI staining based flow cytometry (reference value: 4.9%); assay type: functional
[19] = test system: MCF7; experiment: Induction of G2/M phase cell cycle arrest in human MCF7 cells assessed as upregulation of cdc25c protein expression at 4 uM measured after 48 hrs in presence of cdc25c inhibitor, NSC663284 by western blot analysis; assay type: functional, cell-based
Procedure, shortened: (§4)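 Four groups (untreated, test compound, 0.3 NSC663284, combination) treated 48 h before protein extraction. Lysates resolved by SDS-PAGE (5–15%) and blotted to nitrocellulose. Blocked 2 h in 5% milk/PBS-0.1% Tween 20, primary antibody overnight at 4 °C, biotinylated secondary 1 h. Detected on X-ray film and quantified by densitometry.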

[20] = test system: MCF7; experiment: Induction of G2/M phase cell cycle arrest in human MCF7 cells assessed as downregulation of p-cdc2 protein expression at 4 uM measured after 48 hrs in presence of cdc25c inhibitor, NSC663284 by western blot analysis; assay type: functional, cell-based; procedure, shortened: as §4
[21] = test system: MDA-MB-231; experiment: Induction of G2/M phase cell cycle arrest in human MDA-MB-231 cells assessed as upregulation of cdc25c protein expression at 9 uM measured after 48 hrs in presence of cdc25c inhibitor, NSC663284 by western blot analysis; assay type: functional, cell-based
[22] = test system: MDA-MB-231; experiment: Induction of apoptosis in human MDA-MB-231 cells assessed as increase in cleaved caspase 9 protein expression at 9 uM measured after 48 hrs in presence of cdc25c inhibitor, NSC663284 by western blot analysis; assay type: functional, cell-based
Procedure, shortened: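 Four arms per cell line: untreated, test compound, 0.3 µM NSC663284 alone, and combination. Proteins harvested after 48 h and resolved by SDS-PAGE on 5–15% gels, transferred to nitrocellulose. Blocked 2 h in milk/PBS-Tween, primary antibodies overnight at 4 °C, biotin-conjugated secondary. Read on X-ray film with densitometry.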

IC50 [1]: 3.48 µM
SMILES: C[C@H]1O[C@@H](n2cnc3c(N)nc(F)nc32)[C@H](O)[C@H]1OCP(=O)([O-])[O-].[Na+].[Na+]
inhibition [2]: Dose-Dependent Effect
Activity [3]: 17.9%
Activity [4]: 41.95%
Activity [5]: 31.16%
Activity [6]: 8.7%
Activity [7]: 37%
Activity [8]: Active
Activity [9]: Active
Activity [10]: Active
Activity [11]: Active
Activity [12]: Active
Activity [13]: Active
Activity [14]: Active
inhibition [15]: Active
inhibition [16]: Active
inhibition [17]: Active
Activity [18]: 5.2%
Activity [19]: inactive
Activity [20]: inactive
Activity [21]: inactive
Activity [22]: inactive
